Assay results: ChEMBL document CHEMBL3351928, “Discovery of clinical candidate 1-(4-(3-(4-(1H-benzo[d]imidazole-2-carbonyl)phenoxy)pyrazin-2-yl)piperidin-1-yl)ethanone (AMG 579), a potent, selective, and efficacious inhibitor of phosphodiesterase 10A (PDE10A)” (J Med Chem, 2014)

Legend:
Rattus norvegicus [1] = test: Target occupancy of PDE10A in Sprague-Dawley rat striatum at 10 mg/kg, po administered as single dose measured 1 hr post dosing and 10 mins post iv dosing of tracer by LC-MS/MS method; assay type: functional
[2] = Metabolic stability in human liver microsomes assessed as clearance at 1 uM in presence of NADPH at 37 degC incubated for 30 mins; assay type: ADME; conditions: read-out: CLH
[3] = Metabolic stability in rat liver microsomes assessed as clearance at 1 uM in presence of NADPH at 37 degC incubated for 30 mins; assay type: ADME; conditions: read-out: CLH
Phosphodiesterase 7 = Phosphodiesterase 7 (Homo sapiens, UniProt Q13946+Q9NP56); test: Inhibition of PDE7 (unknown origin); assay type: protein assay
[4] = AUC in non-human primates at 0.5 mg/kg, po; assay type: ADME, organism-based; design: dose 0.5 mg/kg, route oral; conditions: monkey, plasma
Phosphodiesterase 4 = Phosphodiesterase 4 (Homo sapiens, UniProt P27815+Q08499+Q07343+Q08493); test: Inhibition of PDE4 (unknown origin); assay type: protein assay
[5] = AUC in non-human primates at 0.5 mg/kg, iv; assay type: ADME, organism-based; design: dose 0.5 mg/kg, route intravenous; conditions: monkey, plasma
[6] = target: cGMP-specific 3',5'-cyclic phosphodiesterase (Canis lupus familiaris, UniProt O77746); test: Inhibition of PDE5 (unknown origin); design: species or system Homo sapiens
[7] = target: cAMP and cAMP-inhibited cGMP 3',5'-cyclic phosphodiesterase 10A (Homo sapiens, UniProt Q9Y233); test: Inhibition of human recombinant PDE10A using cAMP as substrate incubated for 30 mins prior to substrate addition measured after 3 hrs to overnight by IMAP FRET assay
[8] = (§1) AUC in rat at 10 mg/kg, po; assay type: ADME, organism-based, Plasma; design: dose 10 mg/kg, route oral; conditions: plasma
Rattus norvegicus [9] = test: Effect on locomotor activity in orally dosed Sprague-Dawley rat measured at 10 mins intervals over 2 hrs period; assay type: ADME, organism-based; conditions: in vivo, po
In short: (§2)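 Adult male Sprague-Dawley rats (250–280 g) were first acclimated to the test cage for 60 min. They then received oral doses of 0.1, 0.3, 1 or 3 mg/kg, n = 10. After 1 h they were given PCP 8 mg/kg subcutaneously. Photobeam breaks were collected at 10 min intervals and compiled over 2 h. Groups were compared with vehicle by one-way ANOVA followed by Dunnett's test, and the minimum effective dose was determined.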

Phosphodiesterase 8 = Phosphodiesterase 8 (Homo sapiens, UniProt O95263+O60658); test: Inhibition of PDE8 (unknown origin); assay type: protein assay
[10] = AUC in dog at 1 mg/kg, po; assay type: ADME, organism-based, Canis lupus familiaris; design: dose 1 mg/kg, route oral; conditions: plasma
[11] = Volume of distribution at steady state in non-human primates at 0.5 mg/kg, iv; assay type: ADME, organism-based; design: dose 0.5 mg/kg, route intravenous; conditions: monkey, in vivo, read-out: Vdss
[12] = Half life in non-human primates at 0.5 mg/kg, po; assay type: ADME, organism-based; design: dose 0.5 mg/kg, route oral; conditions: monkey, in vivo
[13] = Clearance in rat at 2 mg/kg, iv; assay type: ADME, organism-based; design: dose 2 mg/kg, route intravenous; conditions: in vivo
Phosphodiesterase 1 = Phosphodiesterase 1 (Homo sapiens, UniProt P54750+Q01064+Q14123); test: Inhibition of PDE1 (unknown origin); assay type: protein assay
Rattus norvegicus [14] = test: Reversal of PCP-induced hyperlocomotor activity in Sprague-Dawley rat assessed as effect on locomotor activity administered orally 1 hr before PCP dosing and measured at 10 mins intervals over 2 hrs period; assay type: functional; conditions: po, read-out: MED; in short: as §2
[15] = Oral bioavailability in dog at 1 mg/kg; assay type: ADME, organism-based, Canis lupus familiaris; conditions: in vivo
[16] = target: Dual 3',5'-cyclic-AMP and -GMP phosphodiesterase 11A (Homo sapiens, UniProt Q9HCR9); test: Inhibition of PDE11 (unknown origin)
[17] = Half life in dog at 1 mg/kg, po; assay type: ADME, organism-based, Canis lupus familiaris; design: dose 1 mg/kg, route oral; conditions: in vivo
[18] = Volume of distribution at steady state in dog at 0.5 mg/kg, iv; assay type: ADME, organism-based, Canis lupus familiaris; design: dose 0.5 mg/kg, route intravenous; conditions: in vivo, read-out: Vdss
[19] = Volume of distribution at steady state in rat at 2 mg/kg, iv; assay type: ADME, organism-based; design: dose 2 mg/kg, route intravenous; conditions: in vivo, read-out: Vdss
Phosphodiesterase 3 = Phosphodiesterase 3 (Homo sapiens, UniProt Q14432+Q13370); test: Inhibition of PDE3 (unknown origin); assay type: protein assay
[20] = Half life in rat at 2 mg/kg, iv; assay type: ADME, organism-based; design: dose 2 mg/kg, route intravenous; conditions: in vivo
[21] = Half life in rat at 10 mg/kg, po; assay type: ADME, organism-based; design: dose 10 mg/kg, route oral; conditions: in vivo
[22] = Clearance in non-human primates at 0.5 mg/kg, iv; assay type: ADME, organism-based; design: dose 0.5 mg/kg, route intravenous; conditions: monkey, in vivo
[23] = Clearance in dog at 0.5 mg/kg, iv; assay type: ADME, organism-based, Canis lupus familiaris; design: dose 0.5 mg/kg, route intravenous; conditions: in vivo
Rattus norvegicus [24] = test: Target occupancy of PDE10A in Sprague-Dawley rat striatum measured 1 hr post dosing and 10 mins post iv dosing of tracer by LC-MS/MS method; assay type: functional, organism-based
In short: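 Sprague-Dawley rats received oral doses of 0.1, 0.3, 1, 3, 10 and 30 mg/kg, n = 4 per dose. Tissue was taken 1 h after dosing and 10 min after IV tracer. Striatal tracer was compared with thalamic tracer by LC-MS/MS. An occupancy EC50 was calculated against total plasma concentration.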

[25] = AUC in dog at 0.5 mg/kg, iv; assay type: ADME, organism-based, Canis lupus familiaris; design: dose 0.5 mg/kg, route intravenous; conditions: plasma
[26] = Half life in dog at 0.5 mg/kg, iv; assay type: ADME, organism-based, Canis lupus familiaris; design: dose 0.5 mg/kg, route intravenous; conditions: in vivo
[27] = target: High affinity cGMP-specific 3',5'-cyclic phosphodiesterase 9A (Homo sapiens, UniProt O76083); test: Inhibition of PDE9 (unknown origin)
[28] = Oral bioavailability in non-human primates at 0.5 mg/kg; assay type: ADME, organism-based; conditions: monkey, in vivo
[29] = (§3) AUC in rat at 2 mg/kg, iv; assay type: ADME, organism-based, Plasma; design: dose 2 mg/kg, route intravenous; conditions: plasma
[30] = Half life in non-human primates at 0.5 mg/kg, iv; assay type: ADME, organism-based; design: dose 0.5 mg/kg, route intravenous; conditions: monkey, in vivo
[31] = target: cGMP-dependent 3',5'-cyclic phosphodiesterase (Homo sapiens, UniProt O00408); test: Inhibition of PDE2 (unknown origin)
Phosphodiesterase 6 = test: Inhibition of PDE6 (unknown origin); assay type: protein assay, Homo sapiens
[32] = (§4) Oral bioavailability in rat at 10 mg/kg; assay type: ADME, organism-based; conditions: in vivo
Rattus norvegicus [33] = test: as §1; assay type: ADME, organism-based, Plasma; design: dose 10 mg/kg, route oral; conditions: in vivo
[34] = Half life in dog at 0.5 mg/kg, po; assay type: ADME, organism-based, Canis lupus familiaris; design: dose 0.5 mg/kg, route oral; conditions: in vivo
[35] = Oral bioavailability in dog at 0.5 mg/kg; assay type: ADME, organism-based, Canis lupus familiaris; conditions: in vivo
Rattus norvegicus [36] = test: as §3; assay type: ADME, organism-based, Plasma; design: dose 2 mg/kg, route intravenous; conditions: in vivo
[37] = AUC in dog at 0.5 mg/kg, po; assay type: ADME, organism-based, Canis lupus familiaris; design: dose 0.5 mg/kg, route oral; conditions: plasma
Rattus norvegicus [38] = test: as §4; assay type: ADME, organism-based; conditions: in vivo

Chain of cAMP and cAMP-inhibited cGMP 3',5'-cyclic phosphodiesterase 10A (Q9Y233 whole entry): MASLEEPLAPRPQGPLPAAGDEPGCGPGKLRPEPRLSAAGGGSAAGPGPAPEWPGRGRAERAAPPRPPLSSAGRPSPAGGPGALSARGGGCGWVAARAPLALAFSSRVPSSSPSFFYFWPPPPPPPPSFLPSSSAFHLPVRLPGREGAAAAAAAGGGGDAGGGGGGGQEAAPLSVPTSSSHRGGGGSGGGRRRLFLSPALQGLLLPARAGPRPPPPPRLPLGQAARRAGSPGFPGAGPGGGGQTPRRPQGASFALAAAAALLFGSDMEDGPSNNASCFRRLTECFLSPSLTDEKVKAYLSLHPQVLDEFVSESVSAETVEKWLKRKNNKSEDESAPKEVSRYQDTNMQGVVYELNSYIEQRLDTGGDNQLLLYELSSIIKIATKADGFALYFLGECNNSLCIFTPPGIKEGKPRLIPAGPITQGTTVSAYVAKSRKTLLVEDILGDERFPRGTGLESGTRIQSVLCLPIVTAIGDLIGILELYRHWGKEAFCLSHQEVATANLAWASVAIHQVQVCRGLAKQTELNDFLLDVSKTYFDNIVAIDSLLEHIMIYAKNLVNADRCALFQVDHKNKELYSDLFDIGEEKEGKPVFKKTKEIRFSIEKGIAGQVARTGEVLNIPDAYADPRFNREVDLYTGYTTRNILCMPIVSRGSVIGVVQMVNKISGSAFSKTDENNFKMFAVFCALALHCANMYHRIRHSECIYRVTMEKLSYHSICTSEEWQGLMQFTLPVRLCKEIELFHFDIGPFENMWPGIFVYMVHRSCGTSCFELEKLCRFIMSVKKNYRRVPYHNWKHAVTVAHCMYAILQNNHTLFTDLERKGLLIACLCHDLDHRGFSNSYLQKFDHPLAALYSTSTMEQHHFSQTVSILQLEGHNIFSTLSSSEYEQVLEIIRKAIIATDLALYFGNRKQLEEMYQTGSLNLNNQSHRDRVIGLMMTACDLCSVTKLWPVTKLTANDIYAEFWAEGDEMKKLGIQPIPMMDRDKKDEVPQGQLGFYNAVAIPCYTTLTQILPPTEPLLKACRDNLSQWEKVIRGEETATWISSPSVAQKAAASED
Chain of Dual 3',5'-cyclic-AMP and -GMP phosphodiesterase 11A (Q9HCR9 whole entry): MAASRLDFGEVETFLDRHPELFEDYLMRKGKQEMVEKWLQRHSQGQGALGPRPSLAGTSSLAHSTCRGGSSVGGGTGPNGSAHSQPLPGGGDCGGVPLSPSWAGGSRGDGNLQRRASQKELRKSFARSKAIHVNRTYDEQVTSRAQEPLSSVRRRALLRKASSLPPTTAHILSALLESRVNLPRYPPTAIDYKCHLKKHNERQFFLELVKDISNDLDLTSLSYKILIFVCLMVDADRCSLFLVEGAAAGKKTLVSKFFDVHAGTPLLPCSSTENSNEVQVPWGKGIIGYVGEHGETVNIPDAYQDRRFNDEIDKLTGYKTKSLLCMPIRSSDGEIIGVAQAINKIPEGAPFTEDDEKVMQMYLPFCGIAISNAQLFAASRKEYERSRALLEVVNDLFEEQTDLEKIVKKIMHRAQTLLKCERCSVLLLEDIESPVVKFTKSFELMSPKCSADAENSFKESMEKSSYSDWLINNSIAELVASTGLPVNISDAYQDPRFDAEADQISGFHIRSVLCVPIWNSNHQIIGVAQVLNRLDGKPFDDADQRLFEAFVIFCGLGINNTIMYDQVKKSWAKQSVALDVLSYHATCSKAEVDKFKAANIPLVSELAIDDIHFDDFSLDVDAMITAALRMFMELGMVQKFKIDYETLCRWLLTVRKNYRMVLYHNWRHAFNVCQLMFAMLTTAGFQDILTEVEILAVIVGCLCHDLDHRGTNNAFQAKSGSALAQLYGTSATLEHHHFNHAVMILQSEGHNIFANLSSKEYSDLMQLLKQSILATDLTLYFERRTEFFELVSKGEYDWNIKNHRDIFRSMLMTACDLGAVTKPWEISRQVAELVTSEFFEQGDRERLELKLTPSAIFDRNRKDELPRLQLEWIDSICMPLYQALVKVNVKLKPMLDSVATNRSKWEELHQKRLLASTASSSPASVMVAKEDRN
Chain of cGMP-dependent 3',5'-cyclic phosphodiesterase (O00408 whole entry): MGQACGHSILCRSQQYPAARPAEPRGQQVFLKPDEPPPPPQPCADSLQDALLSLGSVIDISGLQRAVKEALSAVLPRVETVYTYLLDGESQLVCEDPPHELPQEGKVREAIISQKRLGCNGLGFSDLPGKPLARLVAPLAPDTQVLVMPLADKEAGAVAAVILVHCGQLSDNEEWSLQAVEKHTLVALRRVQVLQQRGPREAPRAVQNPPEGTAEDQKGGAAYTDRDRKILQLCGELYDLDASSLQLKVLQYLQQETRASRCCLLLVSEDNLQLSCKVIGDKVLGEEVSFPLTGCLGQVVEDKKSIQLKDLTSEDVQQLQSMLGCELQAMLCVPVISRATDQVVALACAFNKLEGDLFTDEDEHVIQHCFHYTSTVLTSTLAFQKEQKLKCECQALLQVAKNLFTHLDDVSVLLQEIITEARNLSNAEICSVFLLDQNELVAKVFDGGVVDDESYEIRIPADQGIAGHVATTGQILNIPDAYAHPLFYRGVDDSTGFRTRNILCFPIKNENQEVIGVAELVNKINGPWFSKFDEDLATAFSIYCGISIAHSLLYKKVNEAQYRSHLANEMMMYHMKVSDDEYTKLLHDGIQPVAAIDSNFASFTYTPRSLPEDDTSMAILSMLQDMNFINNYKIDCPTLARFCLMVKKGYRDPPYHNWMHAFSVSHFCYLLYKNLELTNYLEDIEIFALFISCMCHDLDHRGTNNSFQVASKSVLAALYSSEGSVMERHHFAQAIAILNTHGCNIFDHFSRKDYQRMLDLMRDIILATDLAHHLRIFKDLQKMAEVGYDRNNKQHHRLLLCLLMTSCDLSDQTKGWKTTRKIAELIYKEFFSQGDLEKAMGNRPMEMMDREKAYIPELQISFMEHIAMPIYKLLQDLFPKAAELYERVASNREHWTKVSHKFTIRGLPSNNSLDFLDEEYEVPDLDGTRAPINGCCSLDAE
Chain of High affinity cGMP-specific 3',5'-cyclic phosphodiesterase 9A (O76083 whole entry): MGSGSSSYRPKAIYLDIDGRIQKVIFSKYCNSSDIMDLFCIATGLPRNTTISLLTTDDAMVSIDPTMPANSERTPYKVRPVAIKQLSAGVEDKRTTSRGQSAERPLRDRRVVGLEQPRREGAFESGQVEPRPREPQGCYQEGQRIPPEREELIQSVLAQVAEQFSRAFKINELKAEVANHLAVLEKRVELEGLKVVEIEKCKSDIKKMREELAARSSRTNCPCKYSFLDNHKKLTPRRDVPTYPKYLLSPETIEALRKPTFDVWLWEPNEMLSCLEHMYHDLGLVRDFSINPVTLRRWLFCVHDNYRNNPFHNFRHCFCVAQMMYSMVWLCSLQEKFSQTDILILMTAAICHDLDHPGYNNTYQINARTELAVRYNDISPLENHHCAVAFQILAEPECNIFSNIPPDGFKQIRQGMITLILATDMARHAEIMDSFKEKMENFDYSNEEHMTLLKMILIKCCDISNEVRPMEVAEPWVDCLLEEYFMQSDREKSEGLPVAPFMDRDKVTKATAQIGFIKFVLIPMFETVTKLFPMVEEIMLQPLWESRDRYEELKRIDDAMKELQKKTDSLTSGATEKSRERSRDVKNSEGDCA

microsomal CLint at 1 µM [2] | microsomal CLint at 1 µM [3] | IC50 [7] | clearance [13] | Vd [19] | half-life [20] | half-life [21] | EC50 (Rattus norvegicus [24]) | SMILES | Occ (Rattus norvegicus [1]) | AUC [5] | AUC [8] | Activity (Rattus norvegicus [9]) | Vd [11] | minimal effective dose (Rattus norvegicus [14]) | Vd [18] | clearance [22] | clearance [23] | Occ (Rattus norvegicus [24]) | AUC [25] | half-life [26] | further results
100 µL/min/mg | > 399 µL/min/mg |  |  |  |  |  |  | O=C(c1ccc(Oc2ncccc2C2CCOCC2)cc1)c1nc2ccccc2[nH]1 | 69.2% |  |  |  |  |  |  |  |  |  |  |  | 
29 µL/min/mg | 463 µL/min/mg | 0.1 nM | 50.5 mL/min/kg | 31.2 L/kg | 23.1 h | 1.72 h | 965 nM | CC(=O)N1CCC(c2cccnc2Oc2ccc(C(=O)c3nc4ccccc4[nH]3)cc2)CC1 | 86.5% | 1.61 µM·h |  | Non-toxic | 1.62 L/kg | 0.3 mg/kg | 0.5 L/kg | 13.7 mL/min/kg | 0.867 mL/min/kg | Dose-dependent effect | 21.5 µM·h | 7.41 h | AUC (Rattus norvegicus [33]): 5.07 µM·h; half-life [34]: 5.07 h; bioavailability [35]: 45%; AUC (Rattus norvegicus [36]): 1.62 µM·h; half-life [30]: 1.26 h; AUC [37]: 9.59 µM·h; F (Rattus norvegicus [38]): 63%
50 µL/min/mg | 119 µL/min/mg | 0.8 nM | 10.3 mL/min/kg | 2.27 L/kg | 4.26 h | 3.99 h | 117 nM | O=C(c1ccc(Oc2nccnc2C2CCOCC2)cc1)c1nc2ccccc2[nH]1 | 91% |  | 7.93 µM·h | Non-toxic |  | 1 mg/kg |  |  |  | Dose-dependent effect |  |  | AUC [29]: 7.75 µM·h; bioavailability [32]: 22%

SMILES | microsomal CLint at 1 µM [2] | microsomal CLint at 1 µM [3] | IC50 [7] | clearance [13] | Vd [19] | half-life [20] | half-life [21] | EC50 (Rattus norvegicus [24]) | Occ (Rattus norvegicus [1]) | AUC [5] | AUC [8] | Activity (Rattus norvegicus [9]) | Vd [11] | minimal effective dose (Rattus norvegicus [14]) | Vd [18] | clearance [22] | clearance [23] | Occ (Rattus norvegicus [24]) | AUC [25] | half-life [26] | further results
CC(=O)N1CCC(c2nccnc2Oc2ccc(C(=O)c3nc4ccccc4[nH]3)cc2)CC1 | 20 µL/min/mg | 41 µL/min/mg | 0.1 nM | 9 mL/min/kg | 0.81 L/kg | 3.16 h | 3.35 h | 711 nM | 86.3% | 3.41 µM·h | 19.8 µM·h | Non-toxic | 0.83 L/kg | 0.3 mg/kg | 0.77 L/kg | 5.67 mL/min/kg | 1.23 mL/min/kg | Dose-dependent effect | 13.7 µM·h | 6.89 h | IC50 (Phosphodiesterase 7): > 30000 nM; AUC [4]: 2.4 µM·h; IC50 (Phosphodiesterase 4): > 30000 nM; IC50 [6]: > 30000 nM; IC50 (Phosphodiesterase 8): > 30000 nM; AUC [10]: 16.9 µM·h; half-life [12]: 2.48 h; IC50 (Phosphodiesterase 1): > 30000 nM; bioavailability [15]: 72%; IC50 [16]: > 30000 nM; half-life [17]: 11 h; IC50 (Phosphodiesterase 3): > 30000 nM; IC50 [27]: > 30000 nM; bioavailability [28]: 71%; AUC [29]: 8.31 µM·h; half-life [30]: 1.09 h; IC50 [31]: > 30000 nM; IC50 (Phosphodiesterase 6): > 30000 nM; bioavailability [32]: 49%
